Assay results as given in ChEMBL document CHEMBL4814013, “Scaffold repurposing of fendiline: Identification of potent KRAS plasma membrane localization inhibitors” (Eur J Med Chem, 2021).
The source made the active and inactive calls. The calls are words filed in the database; no cut-off is given here.

Assays:
[1] = Antiproliferative activity against human MOH cells expressing KRAS mutant assessed as reduction in cell growth incubated for 72 hrs by CyQuant proliferation assay; format: functional, cell-based
In short: (§1)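 Cells seeded in 96-well plates; after 24 h fresh growth medium with 0.1% DMSO vehicle or drug added (highest dose 30 µM for cancer lines), grown 72 h at 37 °C, 5% CO2. Live cell number measured by CyQUANT fluorescence. IC50 from three independent experiments. MEFs were isogenic lines carrying oncogenic BRAF or KRAS.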

MDCK [2] = test: Inhibition of ASM in dog MDCK cells co-expressing recombinant full length mGFP-tagged KRAS G12V mutant and mCherry-CAAX assessed as reduction in plasma membrane localization of KRAS mutant at 1 uM incubated for 48 hrs followed by incubation with recombinant ASM in continued presence of compound for 60 mins by confocal microscopic analysis; format: cell membranes; conditions: Canis lupus familiaris, time 49.0 hrs
In short: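 MDCK cells stably co-expressing mGFP-KRAS G12V and mCherry-CAAX seeded on glass coverslips and grown 48 h with or without compound. Medium then replaced with fresh medium containing 2 units/mL recombinant ASM, drug continued, for 60 min. Cells mounted in mowiol and imaged by confocal microscopy. Mislocalization scored by Manders coefficient.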

Mus musculus [3] = test: In vivo inhibition of Ca2+ channel in nu/nu mouse xenografted with human MIA PaCa-2 cells harboring KRAS mutation assessed as blood vessel dialation in tumor at 1 to 5 mg/kg, ip administered once daily for 5 days with 2 days break by immunostaining; format: functional, organism-based; conditions: dose 1-5 mg/kg, time 5.0 day
NCI-H1975 = test: Antiproliferative activity against human NCI-H1975 cells expressing wild type KRAS assessed as reduction in cell growth incubated for 72 hrs by CyQuant proliferation assay; format: functional, cell-based; conditions: NCI-H1975, 72 h; in short: as §1
MIA PaCa-2 = test: Antitumor activity human MIA PaCa-2 cells harboring KRAS mutation xenografted in nu/nu mouse assessed as induction of apoptosis by measuring increase in cleaved caspase 3 level in tumor at 1 to 5 mg/kg, ip administered once daily for 5 days with 2 days break by immunohistochemistry; format: functional, organism-based; conditions: dose 1-5 mg/kg, time 5.0 day
In short: (§2)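 Paraffin tumor sections of 4–5 µm were deparaffinized and given heat antigen retrieval in 10 mM sodium citrate. Endogenous peroxidase was quenched and sections blocked in 2.5% normal goat serum. Primary antibody (pERK or cleaved caspase 3) applied overnight at 4 °C, biotinylated secondary 1:250 for 45 min at rt, then ABC reagent 30 min and DAB development. Rabbit IgG served as control.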

MDCK [4] = test: Inhibition of ASM in dog MDCK cells co-expressing recombinant full length mGFP-tagged KRAS G12V mutant and mCherry-CAAX assessed as reduction in plasma membrane localization of KRAS mutant incubated for 48 hrs by confocal microscopic analysis relative to control; format: cell membranes; conditions: Canis lupus familiaris
In short: (§3)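 MDCK cells stably co-expressing mGFP-KRAS G12V or mGFP-LactC2 with mCherry-CAAX (HRAS 179–189 C181S/C184S) grown on coverslips in DMEM/10% FBS. Treated 48 h with 0.1% DMSO or graded drug, fixed in 4% paraformaldehyde, then quantitative confocal imaging. Mislocalization scored as the Manders fraction of mCherry-CAAX co-localizing with the GFP probe. IC50 and Emax from three independent experiments.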

[5] = Antiproliferative activity against human MPANC96 cells expressing KRAS mutant assessed as reduction in cell growth incubated for 72 hrs by CyQuant proliferation assay; format: functional, cell-based; conditions: MPANC96, 72 h; in short: as §1
MEF [6] = test: Antiproliferative activity against mouse MEF cells expressing KRAS G12D mutant assessed as reduction in cell growth incubated for 72 hrs by CyQuant proliferation assay; format: functional, cell-based; in short: as §1
MDCK [7] = test: Cytotoxicity against dog MDCK cells at 30 uM; format: functional, cell-based; conditions: Canis lupus familiaris
[8] = Inhibition of ASM in dog MDCK cells co-expressing recombinant full length mGFP-tagged KRAS G12V mutant and mCherry-CAAX assessed as reduction in plasma membrane localization of KRAS mutant incubated for 48 hrs by confocal microscopic analysis; format: cell membranes, Canis lupus familiaris; in short: as §3
MDCK [9] = test: Inhibition of ASM in dog MDCK cells co-expressing recombinant full length GFP-tagged LactC2 and mCherry-CAAX assessed as reduction in plasma membrane localization of LactC2 incubated for 48 hrs by confocal microscopic analysis; format: cell membranes; conditions: Canis lupus familiaris; in short: as §3
MDCK [10] = test: Reduction in expression of human GFP-tagged ASM transfected in dog MDCK cells at 5 uM incubated for 48 hrs by western blot analysis; format: functional, cell-based; conditions: Canis lupus familiaris
In short: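 SMPD1-GFP-expressing MDCK cells treated 48 h with 5 µM compound, washed in cold PBS and lysed in Tris pH 7.5 buffer with NaF, EGTA, DTT, vanadate, 1% NP40 and protease inhibitors. 20 µg of protein resolved by SDS-PAGE and immunoblotted. Signals detected by enhanced chemiluminescence and quantified by densitometry.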

SK-CO-1 = test: Antiproliferative activity against human SK-CO-1 cells expressing mutant KRAS assessed as reduction in cell growth incubated for 72 hrs by CyQuant proliferation assay; format: functional, cell-based; conditions: SK-CO-1, 72 h; in short: as §1
[11] = Toxicity in nu/nu mouse xenografted with human MIA PaCa-2 cells assessed as effect on body weight at 1 to 5 mg/kg, ip administered once daily for 5 days with 2 days break; format: organism-based; conditions: in vivo, 120 h, dose 1-5 mg/kg, time 5 day
MEF [12] = test: Antiproliferative activity against mouse MEF cells expressing KRAS G12V mutant assessed as reduction in cell growth incubated for 72 hrs by CyQuant proliferation assay; format: functional, cell-based; in short: as §1
Mus musculus [13] = test: In vivo inhibition of ASM in nu/nu mouse xenografted with human MIA PaCa-2 cells harboring KRAS mutation assessed as increase in SM accumulation in tumor at 12.5 mg/kg, ip administered once daily for 5 days with 2 days break by GFP-lysenin staining based confocal laser microscopy; format: functional, organism-based; conditions: time 5.0 day
In short: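 Sections of MiaPaCa-2 xenograft tumors from i.p.-treated nu/nu mice (12.5 mg/kg) stained with GFP-tagged lysenin to detect sphingomyelin.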

MEF [14] = test: Cytotoxicity against mouse MEF cells expressing BRAF V600E mutant and wild type KRAS assessed as reduction in cell growth incubated for 72 hrs by CyQuant proliferation assay; format: functional, cell-based; in short: as §1
Mus musculus [15] = test: In vivo inhibition of KRAS signaling in nu/nu mouse xenografted with human MIA PaCa-2 cells harboring KRAS mutation assessed as decrease in ERK phosphorylation in tumor at 1 to 5 mg/kg, ip administered once daily for 5 days with 2 days break by immunohistochemistry; format: functional, organism-based; conditions: dose 1-5 mg/kg, time 5.0 day; in short: as §2
Ishikawa = test: Antiproliferative activity against human Ishikawa cells expressing wild type KRAS assessed as reduction in cell growth incubated for 72 hrs by CyQuant proliferation assay; format: functional, cell-based; in short: as §1
KLE = test: Antiproliferative activity against human KLE cells expressing wild type KRAS assessed as reduction in cell growth upto 30 uM incubated for 72 hrs by CyQuant proliferation assay; format: functional, cell-based; conditions: dose microM <=30, time 72.0 hrs; in short: as §1

COc1ccc([C@@H](C)N(CC=C(c2ccccc2)c2ccccc2)CCN2CCCC2)cc1
IC50 [1]: 3.6 µM
inhibition (MDCK [2]): inactive
inhibition (Mus musculus [3]): inactive
IC50 (NCI-H1975): > 30 µM
Activity (MIA PaCa-2): Active
Emax (MDCK [4]): 0.85
IC50 [5]: 3.8 µM
IC50 (MEF [6]): 3.9 µM
Activity (MDCK [7]): Active
IC50 [8]: 0.3 µM
inhibition (MDCK [9]): Active
inhibition (MDCK [10]): Active
IC50 (SK-CO-1): 3 µM
Activity [11]: Non-Toxic
IC50 (MEF [12]): 2.6 µM
inhibition (Mus musculus [13]): Active
IC50 (MEF [14]): 8.5 µM
inhibition (Mus musculus [15]): Active
IC50 (Ishikawa): 17.3 µM
Activity (KLE): inactive

COc1ccc([C@@H](C)N(CC=C(c2ccccc2)c2ccccc2)CCCN2CCN(C)CC2)cc1
IC50 [1]: 3.8 µM
inhibition (MDCK [2]): inactive
inhibition (Mus musculus [3]): inactive
IC50 (NCI-H1975): > 30 µM
Activity (MIA PaCa-2): Active
Emax (MDCK [4]): 0.81
IC50 [5]: 4.2 µM
IC50 (MEF [6]): 2.4 µM
Activity (MDCK [7]): Active
IC50 [8]: 0.02 µM
inhibition (MDCK [9]): Active
inhibition (MDCK [10]): inactive
IC50 (SK-CO-1): 3.5 µM
Activity [11]: Non-Toxic
IC50 (MEF [12]): 2.9 µM
inhibition (Mus musculus [13]): inactive
IC50 (MEF [14]): 7.9 µM
inhibition (Mus musculus [15]): Active
IC50 (Ishikawa): 11 µM
Activity (KLE): inactive
